Experimental data as given in ChEMBL document CHEMBL1124882, “Synthesis and evaluation of 1,2,2-tris(sulfonyl)hydrazines as antineoplastic and trypanocidal agents” (1990).

Key:
L1210 [1] = assay: Evaluated for average percent change in body weight from onset to termination of therapy against L1210 Leukemia cells in mice after 150 mg/kg dose administration.; format: functional, Mus musculus
Summary of the method: (§1)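 Recipient mice each received 0.1 mL of suspension containing 10⁶ L1210 cells. The line was kept in RPMI 1640 with 10% FBS and was re-passaged i.p. in CD2F1 donor mice every 8 weeks. Drug was given i.p. in DMSO (≤0.025 mL) once daily for 6 consecutive days, starting 24 h after implantation. Groups held 5–10 mice, with vehicle controls. Value is average % body-weight change from onset to end of therapy.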

Mus musculus [2] = species on record: Mus musculus; assay: Effect of aging of compound on the activity after 0 min; format: functional
Summary of the method: (§2)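 Compound, 1 M stock in DMSO, diluted 100 µL into 9.9 mL 200 mM potassium phosphate pH 7.6 at 37 °C; aliquots taken at timed intervals and injected ip (20 µL/g, effective initial dose 0.2 mmol/kg) into female CD-1 mice infected ip with 10⁶ T. rhodesiense Y Tat 1.1, 3 days post-infection; 3–4 mice/group; read-out days survived beyond vehicle controls.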

Mus musculus [3] = species on record: Mus musculus; assay: Effect of aging of compound on the activity after 100 min; format: functional; summary of the method: as §2
Mus musculus [4] = species on record: Mus musculus; assay: Effect of aging of compound on the activity after 200 min; format: functional; summary of the method: as §2
Mus musculus [5] = species on record: Mus musculus; assay: (§3) Percentage of mice survived after 60 days of treatment with the compound was determined.; format: functional
Summary of the method: (§4)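 Mice implanted ip with 10⁶ L1210 leukemia cells (also P388 leukemia and Sarcoma 180); drug given ip in DMSO (≤0.025 mL) once daily for 6 consecutive days from 24 h after implantation, or as single dose; groups of five; vehicle controls. %T/C = mean survival treated/control ×100, excluding 60-day survivors, which are reported separately; weight change from onset to end of therapy used as toxicity.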

L1210 [6] = assay: as §3; format: functional, Mus musculus; set-up: concentration or dose not given beside the values; summary of the method: as §4
L1210 [7] = assay: Average survival time of treated group / control group x(100) was determined.; format: functional, Mus musculus; summary of the method: as §4
L1210 [8] = assay: Evaluated for average percent change in body weight from onset to termination of therapy against L1210 Leukemia cells in mice after 40 mg/kg dose administration.; format: functional, Mus musculus; summary of the method: as §1
L1210 [9] = assay: Evaluated for average percent change in body weight from onset to termination of therapy against L1210 Leukemia cells in mice after 15 mg/kg dose administration.; format: functional, Mus musculus
Summary of the method: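 Mice were implanted with 10⁶ L1210 cells in 0.1 mL, from a line kept in culture and passaged in CD2F1 donor mice. A single i.p. dose was given in DMSO (≤0.025 mL). Groups held 5–10 mice, with vehicle-treated tumor-bearing controls. Read-out is average percent body-weight change from onset to termination of therapy, used as the toxicity index.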

L1210 [10] = assay: Evaluated for average percent change in body weight from onset to termination of therapy against L1210 Leukemia cells in mice after 100 mg/kg dose administration.; format: functional, Mus musculus; summary of the method: as §1
L1210 [11] = assay: Evaluated for average percent change in body weight from onset to termination of therapy against L1210 Leukemia cells in mice after 200 mg/kg dose administration.; format: functional, Mus musculus; summary of the method: as §1
L1210 [12] = assay: Evaluated for average percent change in body weight from onset to termination of therapy against L1210 Leukemia cells in mice after 60 mg/kg dose administration.; format: functional, Mus musculus; summary of the method: as §1

Structure (SMILES) | Change in weight (L1210 [1]) [%] | Survival (L1210 [6]) [%] | T/C (L1210 [7]) [%] | further results
CN(N(S(C)(=O)=O)S(C)(=O)=O)S(C)(=O)=O | -7.7 |  |  | Mean increase in survival (Mus musculus [2]): 6.3 days; Mean increase in survival (Mus musculus [3]): 3.7 days; Mean increase in survival (Mus musculus [4]): 1.2 days; Survival (Mus musculus [5]): 0%
CS(=O)(=O)N(CCI)N(S(C)(=O)=O)S(C)(=O)=O | 8 | 0 | 110 | 
CN(NS(C)(=O)=O)S(C)(=O)=O |  | 0 | 180 | Change in weight (L1210 [8]): -5.8%
CS(=O)(=O)N(CCBr)N(S(C)(=O)=O)S(C)(=O)=O | -2 | 0 |  | 
CS(=O)(=O)NN(CCCl)S(C)(=O)=O [VPN-4090CE] |  | 40 | 130 | Change in weight (L1210 [9]): -3.3%
CS(=O)(=O)N(N(CCCl)S(=O)(=O)c1ccccc1)S(C)(=O)=O | 0.5 | 40 |  | 
CS(=O)(=O)OCCN(N(S(C)(=O)=O)S(C)(=O)=O)S(C)(=O)=O |  | 0 |  | Change in weight (L1210 [10]): -4.2%
CS(=O)(=O)N(N(CCCl)S(=O)(=O)c1ccc(Br)cc1)S(C)(=O)=O | 0.9 | 60 |  | 
CS(=O)(=O)N(N(CCCl)S(=O)(=O)c1ccc(Cl)cc1)S(C)(=O)=O |  | 60 |  | Change in weight (L1210 [11]): -3.4%
COc1ccc(S(=O)(=O)N(CCCl)N(S(C)(=O)=O)S(C)(=O)=O)cc1 |  | 100 |  | Change in weight (L1210 [11]): 5.9%
Cc1ccc(S(=O)(=O)N(CCCl)N(S(C)(=O)=O)S(C)(=O)=O)cc1 | -12 | 60 | 210 | 
CS(=O)(=O)N(CCCl)N(S(C)(=O)=O)S(C)(=O)=O |  | 100 |  | Change in weight (L1210 [12]): -7.2%
